Assays:
[1] = Inhibitory activity against varicella zoster virus thymidine kinase (VZV TK-) 07/1 strain
[2] = Inhibitory activity against varicella zoster virus thymidine kinase (VZV TK+) OKA strain
[3] = Inhibitory activity against varicella zoster virus thymidine kinase (VZV TK+) YS strain
[4] = Inhibitory activity against herpes simplex virus type 1 (HSV-1) thymidine kinase (TK) VMW 1837 strain
[5] = Inhibition of herpes simplex virus type 1 thymidine kinase (HSV-1 TK-) B2006 strain
Thymidine kinase [6] = target: T1, Thymidine kinase (Human herpesvirus 3, UniProt Q6QCL9); assay: Inhibitory activity against varicella zoster virus thymidine kinase (VZV TK+) YS strain
T1 sequence (Q6QCL9 whole entry): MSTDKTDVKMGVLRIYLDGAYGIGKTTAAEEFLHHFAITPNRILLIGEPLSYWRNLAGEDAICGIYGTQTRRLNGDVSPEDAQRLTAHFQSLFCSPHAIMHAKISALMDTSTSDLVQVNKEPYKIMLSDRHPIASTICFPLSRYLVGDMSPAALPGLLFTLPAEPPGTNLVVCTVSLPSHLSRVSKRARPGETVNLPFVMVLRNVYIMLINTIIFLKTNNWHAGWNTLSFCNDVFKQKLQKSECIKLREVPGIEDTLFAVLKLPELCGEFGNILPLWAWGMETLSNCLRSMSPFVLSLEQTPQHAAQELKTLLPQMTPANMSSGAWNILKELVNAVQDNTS
Outline: (§1)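 HEL cell cultures were grown to confluence and infected with 100 CCID50 of VZV. After a 1 h adsorption period, unbound virus was removed and compound was added at serial concentrations (400, 200, 100, ... μg/mL). Cytopathic effect was read when untreated virus controls reached full cytopathicity.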

[7] = Inhibition of varicella zoster virus thymidine kinase (VZV TK+) YS/R strain
Thymidine kinase [8] = target: T1, Thymidine kinase; assay: Inhibitory activity against varicella zoster virus thymidine kinase (VZV TK+) OKA strain
Outline: as §1

SMILES	EC50 [1] [µM]	EC50 [2] [µM]	EC50 [3] [µM]	EC50 [4] [µM]	EC50 [5] [µM]	EC50 (Thymidine kinase [6]) [µM]	EC50 [7] [µM]	EC50 (Thymidine kinase [8]) [µM]
Nc1cnn(CCOCP(=O)(O)O)c(=O)n1	> 399	> 399	> 399	–	–	–	–	–
Nc1nc(N)c2nc(Br)n(CCOCP(=O)(O)O)c2n1	16.3	8.71	22.8	54.4	54.4	–	–	–
Nc1ncnc2c1nc(Br)n2CCOCP(=O)(O)O	> 142	> 142	> 142	–	–	–	–	–
Nc1nc(Cl)nc2c1ncn2CCOCP(=O)(O)O	61.7	130	104	–	–	–	–	–
CC(C)OP(=O)(COCCn1cnc2c(S)ncnc21)OC(C)C	> 133	> 133	> 133	> 1060	> 1060	–	–	–
Nc1nc(F)nc2c1ncn2CCOCP(=O)(O)O	113	85.8	99.5	240	68.6	–	–	–
NC1=NC2N=CC=NC2C(=O)N1CCOCP(=O)(O)O (centres undefined)	98.9	26.3	115	230	230	–	–	–
Nc1cc2c(ncn2CCOCP(=O)(O)O)c(N)n1	> 17.4	> 17.4	> 17.4	243	1390	–	–	–
Nc1ccnc2c1ncn2CCOCP(=O)(O)O	1100	> 1460	734	551	734	–	–	–
CC(C)CCCCCOP(=O)(COCCn1cnc2nc(N)nc(Cl)c21)OCCCCCC(C)C	> 9.39	> 9.39	> 9.39	> 30	> 30	–	–	–
CC(C)OP(=O)(COCCn1cnc2c(N)ncnc21)OC(C)C	55.9	19.5	111	> 1110	> 1110	–	–	–
CC(C)OP(=O)(O)COCCn1cnc2c(N)nc(N)nc21	> 151	96.8	> 151	> 1210	> 1210	–	–	–
CCOP(=O)(O)COCCn1cnc2c(N)nc(N)nc21	6.32	12.6	15.8	474	632	–	–	–
Nc1nccc(OCCOCP(=O)(O)O)n1	> 401	> 401	> 401	> 802	–	–	–	–
CC(C)OP(=O)(COCCn1c(Br)nc2c(O)nc(N)nc21)OC(C)C	> 110	> 110	> 110	530	> 884	–	–	–
CC(C)OP(=O)(O)COCCn1cnc2c(N)ncnc21	> 158	> 158	> 158	951	> 1260	–	–	–
CCOP(=O)(O)COCCn1cnc2c(O)nc(N)nc21	0.0126	0.0252	0.0315	6.3	12.6	–	–	–
CC(C)CCCCCOP(=O)(COCCn1cnc2c(N)ncnc21)OCCCCCC(C)C	6.63	4.82	4.01	> 6.43	> 6.43	–	–	–
CCOP(=O)(O)COCCn1cnc2c(N)ncnc21	149	132	199	497	497	–	–	–
CC(C)CCCCCOP(=O)(COCCn1cnc2nc(N)nc(O)c21)OCCCCCC(C)C	50.6	62.3	58.4	> 31.1	> 31.1	–	–	–
Nc1nc(S)c2c(ncn2CCOCP(=O)(O)O)n1	65.5	121	98.2	65.5	> 327	–	–	–
Nc1nc(O)c2nc(Br)n(CCOCP(=O)(O)O)c2n1	76	10.8	48.9	130	> 1080	–	–	–
CC(C)OP(=O)(COCCn1cnc2nc(N)nc(O)c21)OC(C)C	–	> 133	> 133	> 535	> 535	–	–	–
Nc1ncnc2c1ccn2CCOCP(=O)(O)O	–	183	73.4	551	1100	–	–	–
Nc1nc(=O)n(CCOCP(=O)(O)O)cc1Br	9.14	18.2	15.2	60.9	914	–	–	–
CC(C)OP(=O)(COCCn1ncc(N)nc1=O)OC(C)C	239	> 299	290	–	–	–	–	–
CC(C)OP(=O)(O)COCCn1cnc2c(O)nc(N)nc21	0.0151	0.0121	0.0302	17.2	17.2	–	–	–

SMILES	EC50 [1] [µM]	EC50 [2] [µM]	EC50 [3] [µM]	EC50 [4] [µM]	EC50 [5] [µM]	EC50 (Thymidine kinase [6]) [µM]	EC50 [7] [µM]	EC50 (Thymidine kinase [8]) [µM]
Nc1nccc2c1ncn2CCOCP(=O)(O)O	257	183	367	–	–	–	–	–
Nc1nc(=O)ccn1CCOCP(=O)(O)O	> 401	> 401	160	–	–	–	–	–
CSc1ncnc2c1ncn2CCOCP(=O)(O)O	> 1310	164	> 1310	–	–	–	–	–
Nc1cc2c(ncn2CCOCP(=O)(O)O)c(O)n1	3.22	2.56	–	6.93	24.2	5.55	1.76	–
CC(C)OP(=O)(COCCn1cnc2c(N)nc(Cl)nc21)OC(C)C	–	1.27	9.44	–	–	–	–	–
CC(C)OP(=O)(COCCn1c(Br)nc2c(N)nc(N)nc21)OC(C)C	> 110	57.6	> 110	> 886	> 886	–	–	–
Nc1nc(Cl)c2ncn(CCOCP(=O)(O)O)c2n1	0.065	0.0195	0.227	0.747	0.487	–	–	–
Nc1nc(N)c2ncn(CCOCP(=O)(O)O)c2n1 [PMEDAP]	8.67	3.46	6.93	6.93	–	–	–	–
CC(C)CCCCCOP(=O)(COCCn1cnc2c(N)nc(N)nc21)OCCCCCC(C)C	> 39	> 9.75	6.24	> 31.2	> 31.2	–	–	–
Nc1nnc(N)c2c1ncn2CCOCP(=O)(O)O	> 173	> 173	> 173	1040	> 693	–	–	–
CC(C)CCCCCOP(=O)(COCCn1cnc2c(O)nc(N)nc21)OCCCCCC(C)C	35	–	8.17	> 155	> 155	–	–	21.4
Nc1cc2ncn(CCOCP(=O)(O)O)c2c(O)n1	–	–	–	> 693	> 693	–	–	–
Nc1cc(N)c2ncn(CCOCP(=O)(O)O)c2n1	> 174	> 174	> 174	243	522	–	–	–
Cc1nc(N)nc2c1ncn2CCOCP(=O)(O)O	> 174	> 174	> 174	696	522	–	–	–
CC(C)OP(=O)(COCCn1cnc2c(N)nc(N)nc21)OC(C)C	> 134	> 134	96.6	214	644	–	–	–
Nc1ncc2ncn(CCOCP(=O)(O)O)c2n1	98.8	219	102	256	–	–	–	–
Nc1cccc2c1ncn2CCOCP(=O)(O)O	> 184	> 184	> 184	> 1470	> 1470	–	–	–
CC(C)OP(=O)(COCCn1cnc2c(Cl)nc(N)nc21)OC(C)C	22.9	33.1	25.5	–	–	–	–	–
Nc1nc(O)c2c(ncn2CCOCP(=O)(O)O)n1	–	152	> 172	> 691	> 691	–	–	–
Nc1ccn(CCOCP(=O)(O)O)c(=O)n1	602	602	1600	401	–	–	–	–
Nc1ccn(CCOCP(=O)(O)O)c(=O)c1	302	> 402	261	–	–	–	–	–
CC(C)CCCCCOP(=O)(COCCn1cnc2c(Cl)nc(N)nc21)OCCCCCC(C)C	> 3.75	> 3.75	> 3.75	> 30	> 30	–	–	–
O=P(O)(O)COCCn1cnc2c(S)ncnc21	> 172	–	> 172	> 1370	> 1370	–	–	–
Nc1nc(O)nc2c1ncn2CCOCP(=O)(O)O	> 172	> 172	> 172	> 1380	> 1380	–	–	–
CC(C)OP(=O)(COCCn1cnc2c(O)nc(N)nc21)OC(C)C	83	53.5	37.4	642	642	–	–	–
CC(C)CCCCCOP(=O)(O)COCCn1cnc2c(O)nc(N)nc21	87.1	3.98	32.3	597	597	–	–	–
